Measurements from PMC7381488 (EBioMedicine, 2020).
“Also recorded” adds a separate entry of the source. Read-outs that look alike come from different tables or passages of the source. One block for each molecule: values may come before it.

Key:
virus = conditions: added between 6 and 10 h after virus exposure; cited from earlier work
[1] = Drug concentrations in rectal tissues of macaques 24h after oral dosing; type: in vivo; conditions: for rectal tissue concentration, macaques compared with humans: p=0•43 (EVG), p=0•073 (FTC), p=1 (TFV)
How it was run: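 Macaques received one oral gavage solution (20 mg/kg FTC, 1•5 mg/kg TAF, 30 mg/kg EVG, 30 mg/kg COBI) in 65% PEG 400/20% TPGS/15% phosphate buffer pH 8. Mucosal biopsies were taken about 5-6 cm above the anal aperture 24 h post-dose: FTC/EVG in 12 animals, TFV-DP/FTC-TP in 4. Analysis was by HPLC-MS/MS or LC-MS-MS. Median biopsy weight was 0•037 g. Comparison with humans used the Wilcoxon rank sum test.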

[2] = Drug concentrations in rectal tissues of humans 24h after a single tablet; type: in vivo
How it was run: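 Seven HIV-negative men aged 18-49 each took one observed oral tablet (200 mg FTC/10 mg TAF/150 mg EVG/150 mg COBI). Rectal biopsies were taken 24 h later. TFV, FTC and EVG were measured by HPLC-MS/MS against a 0•5-2000 ng/mL human-plasma standard curve (LLOQ 10 ng/mL). Intracellular TFV-DP and FTC-TP were measured by LC-MS-MS. Median biopsy weight for extracellular drugs was 0•020 g.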

[3] = type: in vivo, humans; conditions: for peak intracellular concentration in PBMCs: humans n=7, single Genvoya tablet (200 mg FTC/10 mg TAF/150 mg EVG/150 mg COBI), at 4h, median [range]; for time of peak in PBMCs: humans, single Genvoya tablet
How it was run: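 Seven HIV-negative men took a single oral tablet (200 mg FTC/10 mg TAF/150 mg EVG/150 mg COBI), with PBMCs collected at each time point. Cells were lysed in cold 80% methanol and stored at -80C. TFV-DP and FTC-TP were quantified by LC-MS-MS, with LLOQ 100 fmol/sample for TFV-DP and 500 fmol/sample for FTC-TP.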

[4] = type: in vivo, macaques
How it was run: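 PEP arms were dosed by oral gavage at +2h (n=5), +6h (n=6), +24h (n=6) or +24h/+48h (n=6) after rectal SHIV162P3 exposure. Dosing and challenge recurred every two weeks for up to 8 exposures. PBMC TFV-DP and FTC-TP were measured at each subsequent challenge, 2 weeks after dosing, and reported as medians. Values below LLOQ were set to 10 fmol/10^6 cells.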

[5] = Intracellular TFV-DP and FTC-TP in PBMCs of macaques after a single oral dose; type: in vivo; conditions: for peak intracellular concentration in PBMCs: macaques n=4, 20 mg/kg FTC, 1•5 mg/kg TAF, 30 mg/kg EVG/COBI oral, at 24h, median [range]; for time of peak in PBMCs: macaques, single oral dose
How it was run: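 Four macaques were gavaged once with FTC 20 mg/kg, TAF 1•5 mg/kg, EVG 30 mg/kg and COBI 30 mg/kg in PEG 400/TPGS/phosphate buffer vehicle. PBMCs were sampled over time and lysed in cold 80% methanol, then stored at -80C. TFV-DP and FTC-TP were measured by LC-MS-MS, with LLOQs of 100 and 500 fmol/sample respectively.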

[6] = type: in vivo, rhesus macaques; conditions: 30 mg/kg EVG + 30 mg/kg COBI vs 50 mg/kg EVG alone, macaques
[7] = macaques, cited from earlier work

SMILES: Cc1nnc(C(=O)NC(C)(C)c2nc(C(=O)NCc3ccc(F)cc3)c(O)c(=O)n2C)o1 [RAL, raltegravir]
post-infection inhibition in culture (virus): high post-infection inhibition

SMILES: COc1cc2c(cc1Cc1cccc(Cl)c1F)c(=O)c(C(=O)O)cn2[C@H](CO)C(C)C [EVG, elvitegravir]
rectal tissue concentration, macaques compared with humans ([1]; 24h after dosing): similar
increase of plasma Cmax and AUC0-24h by co-administration of COBI [6]: about 4 fold
plasma AUC0-24h of EVG without a booster ([7]; 50 mg/kg EVG oral, no COBI): 4000 ngxh/ml
plasma Cmax of EVG without a booster ([7]; 50 mg/kg EVG oral, no COBI): 280 ng/mL
time in secretions above the protein-adjusted 95% inhibition concentration ([7]; single oral dose, rectal and vaginal secretions): > 48 h
EVG concentration in rectal secretions relative to plasma ([7]; single oral dose): 694 fold
EVG concentration in vaginal secretions relative to plasma ([7]; single oral dose): 114 fold

SMILES: C[C@@H](Cn1cnc2c(N)ncnc21)OCP(=O)(O)OP(=O)(O)OP(=O)(O)O [TFV-DP]
median intracellular level in rectal tissue ([1]; macaques, 24h after single oral dose): 10,600 fmols/mg
median intracellular level in rectal tissue ([2]; 24h after single Genvoya tablet): 17,100 fmols/mg of tissue
peak intracellular concentration in PBMCs [3]: 299 [121–523] fmols/10^6 cells
time of peak in PBMCs [3]: 4 h
median residual level in PBMCs at time of SHIV challenge ([4]; +2h arm): < LLOQ; also recorded: below the limit of detection
median residual level in PBMCs at time of SHIV challenge ([4]; +6h arm): < LLOQ; also recorded: below the limit of detection
peak intracellular concentration in PBMCs [5]: 746 [509–1828] fmols/10^6 cells
time of peak in PBMCs [5]: 24 h

Results, then the molecule that gave them:

detection in rectal tissue ([1]; macaques, 24h after dosing): mostly undetectable
detection in rectal tissue ([2]; 24h after dosing): mostly undetectable
peak intracellular concentration in PBMCs [3]: 4215 [3630–7,150] fmols/10^6 cells
time of peak in PBMCs [3]: 4 h
residual level in PBMCs at the time of virus challenges ([4]; PEP arms): did not detect any residual FTC-TP
peak intracellular concentration in PBMCs [5]: 1737 [1153–3523] fmols/10^6 cells
time of peak in PBMCs [5]: 24 h
SMILES: Nc1nc(=O)n([C@@H]2CS[C@H](COP(=O)(O)OP(=O)(O)OP(=O)(O)O)O2)cc1F [FTC-TP]

rectal tissue concentration, macaques compared with humans ([1]; 24h after dosing): similar
SMILES: C[C@H](Cn1cnc2c(N)ncnc21)OCP(=O)(O)O [TFV, tenofovir]

rectal tissue concentration, macaques compared with humans ([1]; 24h after dosing): similar
SMILES: Nc1nc(=O)n([C@@H]2CS[C@H](CO)O2)cc1F [FTC, emtricitabine]
